Assay results as given in ChEMBL document CHEMBL1140312, “Synthesis and biological evaluation of geminal disulfones as HIV-1 integrase inhibitors” (J Med Chem, 2005).

Legend:
HeLa [1] = assay: Antiviral activity against human immuno deficiency virus type 1 in HeLa H1-JC.37 cells; type: functional, cell-based
Method in brief: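 HIV-1 focal infectivity assay in HeLa H1-JC.37 indicator cells (HeLa CD4 expressing human CCR5, naturally CXCR4). Foci immunostained with monoclonal antibody 22-6 at 1/800 and counted under a dissecting microscope at 30× to 100×. Plotted as percentage of no-drug control foci against inhibitor concentration; EC50 from best-fit line of linear portion; at least three separate experiments.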

[2] = target: T1, Human immunodeficiency virus type 1 integrase (Human immunodeficiency virus 1, UniProt Q7ZJM1); assay: Inhibitory concentration against integration of HIV-1 Integrase
T1 sequence (Q7ZJM1 whole entry): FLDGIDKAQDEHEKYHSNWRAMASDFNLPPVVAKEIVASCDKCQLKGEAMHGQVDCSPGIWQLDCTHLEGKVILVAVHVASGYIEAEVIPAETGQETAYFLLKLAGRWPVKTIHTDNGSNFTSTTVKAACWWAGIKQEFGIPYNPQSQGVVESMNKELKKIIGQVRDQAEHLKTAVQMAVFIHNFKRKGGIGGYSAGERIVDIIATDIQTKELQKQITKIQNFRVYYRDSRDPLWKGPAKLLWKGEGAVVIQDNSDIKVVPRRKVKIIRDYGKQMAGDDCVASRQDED

HeLa [3] = assay: Ratio of cytotoxicity for HeLa H1-JC.37 cells (IC50) to antiviral activity against HIV-1 (EC50); type: functional, Homo sapiens
Method in brief: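 Ratio of cytotoxic IC50 to antiviral EC50 in HeLa H1-JC.37 cells (HeLa CD4 expressing CCR5). EC50 came from an HIV-1 focal infectivity assay: mAb 22-6 (1/800) immunostaining, foci counted at 30× to 100×, best-fit linear portion of % no-drug control foci versus concentration, at least three experiments. IC50 came from an MTS proliferation assay, same fitting, at least two experiments.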

[4] = target: T1, Human immunodeficiency virus type 1 integrase; assay: Inhibitory concentration against 3'processing of HIV-1 Integrase
HeLa [5] = assay: Cytotoxicity for HeLa H1-JC.37 cells using MTS assay; type: functional, cell-based; settings: Homo sapiens
Method in brief: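 HeLa H1-JC.37 cell proliferation measured by MTS assay under manufacturer's recommended conditions. Data plotted as percentage of no-drug control against inhibitor concentration; IC50 for 50% inhibition of proliferation taken from best-fit line of linear portion of plot; at least two separate experiments.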

Row | SMILES | EC50 (HeLa [1]) [µM] | IC50 [2] [µM] | IC50 [4] [µM] | Selectivity index (HeLa [3]) | IC50 (HeLa [5]) [µM]
1 | O=S(=O)(/C=C/c1cc(O)c(O)c(O)c1)CS(=O)(=O)/C=C/c1cc(O)c(O)c(O)c1 | 0.3 | 0.9 | 1.8 | 563 | 169
2 | COc1cc(/C=C/S(=O)(=O)CS(=O)(=O)/C=C/c2ccc(C(C)=O)c(OC)c2)ccc1C(C)=O |  | > 1000 | > 1000 |  | 
3 | O=S(=O)(/C=C/c1ccc(OCc2ccccc2)c(OCc2ccccc2)c1)CS(=O)(=O)/C=C/c1ccc(OCc2ccccc2)c(OCc2ccccc2)c1 |  | 700 | 700 |  | 

More lines, main results first:

Row | EC50 (HeLa [1]) [µM] | IC50 [2] [µM] | IC50 [4] [µM] | SMILES | Selectivity index (HeLa [3]) | IC50 (HeLa [5]) [µM]
4 | 2.4 | 5 | 4 | O=S(=O)(/C=C/c1ccc(O)c(O)c1)CS(=O)(=O)/C=C/c1ccc(O)c(O)c1 | 78 | 187
5 | 4.5 | 80 | 80 | COc1cc(/C=C/S(=O)(=O)CS(=O)(=O)/C=C/c2ccccc2)cc(O)c1O | 4.3 | 19
6 | 0.78 |  | > 1000 | O=C(O)C(=O)CC(=O)c1cc(OCc2ccccc2)cc(OCc2ccccc2)c1 |  | 
7 | 1.3 | 50 | 50 | COc1cc(/C=C/S(=O)(=O)CS(=O)(=O)/C=C/c2cc(O)c(O)c(OC)c2)cc(O)c1O | 22 | 29
